Published values collected from several papers.
Lines come from different studies, so protocols differ.
Target: Casein kinase I isoform epsilon (CSNK1E, Homo sapiens, UniProt P49674)

SMILES | assay | conditions | measurement | value
Cn1c2c(c3ccccc31)C(C#N)C(C)(C)NC2=O (centres unmarked) | thermal stability, DSF | 10 µM | ΔTm | 0.8 °C
O=C1NC(=O)c2cc(Nc3ccc(F)cc3)c(Nc3ccc(F)cc3)cc21 | enzyme activity, inhibitor | 0.5 µM | remaining activity | 98%
CNCc1ccccc1-c1csc([C@H](C)Nc2nc(C)nc3cc(OC)c(OC)cc23)c1 | cell-free assay, competition with immobilised ligand | 1 µM | remaining binding | 91%
O=c1c2ccccc2[nH]c(=S)n1CCN1CCC(=C(c2ccc(F)cc2)c2ccc(F)cc2)CC1 | enzyme activity, inhibitor | 0.5 µM | remaining activity | 100%
Cn1c2c(Cl)c(Cl)ccc2c2cc(N)[nH]c(=O)c21 | thermal stability, DSF | 10 µM | ΔTm | 0.5 °C
N#CCCc1ccc2c(c1)-c1[nH]c3ccc([N+](=O)[O-])cc3c1CC(=O)N2 | cell-free assay | 0.5 µM | remaining signal | 91.4%
CCS(=O)(=O)c1cc2cc(C[C@@](O)(CC(C)(C)c3ccc(F)cc3C(N)=O)C(F)(F)F)[nH]c2cn1 | cell-free assay, competition with immobilised ligand | 1 µM | remaining binding | 97%
CS(=O)(=O)CCNCc1ccc(-c2ccc3ncnc(Nc4ccc(OCc5cccc(F)c5)c(Cl)c4)c3c2)o1 | enzyme activity | 0.5 µM | remaining activity | 99.4%
O=C(Nc1cnn(-c2csc(C(=O)NC3COC3)c2)c1)Nc1c(F)cccc1Cl | enzyme activity, inhibitor | 5 µM | remaining activity | 88.6%
COc1cc2ncnc(Nc3ccc(Oc4ccccc4)cc3C)c2cc1OC | enzyme activity, inhibitor | 1 µM | inhibition | 2%
CC(C)(O)[C@H]1CC[C@H](Nc2ccc3ncc(-c4cccc(C(F)(F)F)c4)n3n2)CC1 | enzyme activity, inhibitor | 1 µM | remaining activity | 78.5%
CCCCN(CCCC)C(=O)CN1C[C@H](c2cc(OC)c3c(c2)OCO3)[C@@H](C(=O)O)[C@@H]1CC(C)(C)CCC | cell-free assay, competition with immobilised ligand | 1 µM | remaining binding | 100%
Cc1ccc(C(=O)Nc2ccc(CN3CCN(C)CC3)c(C(F)(F)F)c2)cc1C#Cc1cnc2cccnn12 | enzyme activity, inhibitor | 23.5 nM | remaining activity | 88%
CC1=C(C#N)C(c2ccc3c(c2)c(NC(=O)c2ccccc2C)nn3C)C(C#N)=C(C)N1 | cell-free assay, competition with immobilised ligand | 1 µM | remaining binding | 100%
COc1cc2ncnc(Nc3ccc(F)c(Cl)c3)c2cc1OCCCN1CCOCC1 | enzyme activity | 0.5 µM | remaining activity | 106%
O=C(NCCCNc1nc(Nc2cccc(NC(=O)N3CCCC3)c2)ncc1I)c1cccs1 | enzyme activity, inhibitor | 1 µM | inhibition | -16%
C[C@@H]1CCN(C(=O)CC#N)C[C@@H]1N(C)c1ncnc2[nH]ccc12 | enzyme activity, inhibitor | 0.5 µM | remaining activity | 101%
CC(C)(C)c1nc2c(s1)c1nc(N)ncc1c1ccc(NS(=O)(=O)c3c(F)cccc3F)c(F)c12 | enzyme activity, inhibitor, radiometric | 1 µM | remaining activity | 84%
CN(C)C(=O)Cn1cc(-c2nc(C3(c4ccc(-c5cnc(N)nc5)cc4)CC3)no2)cn1 | cell-free assay, competition with immobilised ligand | 1 µM | remaining binding | 100%
Nc1ncnc2occ(-c3ccc(NC(=O)Nc4cc(C(F)(F)F)ccc4F)cc3)c12 | enzyme activity, inhibitor | 20 µM | remaining activity | 0.65%
Cn1c2c(c3ccc(Cl)c(Cl)c31)C(C#N)C1(CCOCC1)NC2=O (centres unmarked) | thermal stability, DSF | 10 µM | ΔTm | 0.4 °C
Nc1nc(Nc2ccc(S(N)(=O)=O)cc2)nn1C(=O)c1c(F)cccc1F | cell-free assay | 0.5 µM | remaining signal | 96.9%
O=C(NS(=O)(=O)c1ccc(NCC2CCOCC2)c([N+](=O)[O-])c1)c1ccc(N2CCN(Cc3ccc(C(F)(F)F)cc3-c3ccc(Cl)cc3)CC2)cc1Oc1cnc2[nH]ccc2c1 | cell-free assay, competition with immobilised ligand | 1 µM | remaining binding | 95%
